Each block holds one compound with its values, some of them ahead of it.
Experiments:
[1] = Prodrug conversion in C57BL/6 mouse model with CES-/- bearing mouse EL4 cells assessed as concentration of DON release in tumor administered subcutaneously at 1 mg/kg DON equivalent measured after 30 mins; type: ADME, organism-based; settings: in vivo, sc, 0.5 h, read-out: Drug metabolism
In short: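 Male and female CES1–/– C57BL/6 mice, 6–8 weeks old, each carrying a flank EL4 tumour (1 × 10^6 cells SC in PBS, grown to about 400 mm3). Prodrug dissolved just before use in ethanol:Tween 80:saline (5:10:85) and given once SC at 1 mg/kg DON equivalent, n = 3. At 30 min, plasma and tumour collected. DON measured by LC-MS/MS after dabsyl chloride derivatization, glutamate-d5 internal standard, calibration 0.03–100 nmol/mL.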

[2] = Chemical stability of compound at pH 7.4 at 10 uM incubated for 24 hrs by HRMS analysis; type: physicochemical; settings: buffer, pH 7.4, 24 h
In short: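 Prodrug spiked at 10 μM into pH 7.4 buffer and held at 37 °C for 24 h. Loss of prodrug followed by HRMS.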

[3] = Stability in human plasma suspended with human P493B cells assessed as tumor cell to plasma partitioning at 20 uM incubated for 1 hr; type: ADME
In short: (§1)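 P493B cells resuspended in human plasma at 10 million cells/mL and preincubated 5 min at 37 °C. Prodrug spiked at 20 μM final and incubated 1 h at 37 °C, in triplicate. Cells pelleted at 1000g. Plasma and pellet each analysed by LC-MS for intact prodrug and DON, with calibration made in each matrix. Partitioning expressed as cell/plasma ratio.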

[4] = Stability in human P493B cells suspended in human plasma assessed as tumor cell to plasma partitioning ratio at 20 uM incubated for 1 hr; type: ADME, cell-based; in short: as §1
[5] = Stability in human P493B cells suspended in human plasma assessed as DON metabolite release at 20 uM incubated for 1 hr; type: ADME, cell-based; in short: as §1
[6] = tested on: P493B; experiment: Antiproliferative activity against human P493B cells assessed as reduction in cell viability incubated for 72 hrs by Cell Titer 96 Aqueous assay; type: functional, cell-based
In short: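 P493B lymphoma cells seeded at 20 000 cells/well. Test agent added as half-log serial dilutions in 0.2% DMSO final, then 72 h growth. CellTiter 96 AQueous reagent added for 2 h and absorbance read at 490 nm. Viability scaled between untreated cells (100%) and cell-free medium (0%). EC50 obtained by nonlinear regression of log-transformed data.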

[7] = Prodrug conversion in human P493B cells suspended in human plasma assessed as DON metabolite concentration at 20 uM incubated for 1 hr; type: ADME, cell-based; in short: as §1
[8] = Prodrug conversion in tumor of C57BL/6 mouse model with CES-/- bearing mouse EL4 cells assessed as Cmax of DON metabolite at 2.9 mg/kg, sc measured upto 6 hrs by LC-MS analysis; type: ADME, organism-based, Neoplasm; design: dose 2.9 mg/kg, time < 6 hrs, route sc; settings: in vivo
In short: (§2)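 CES1–/– C57BL/6 mice with flank EL4 tumours (about 400 mm3) dosed SC at 2.9 mg/kg (1 mg/kg DON equivalent) in ethanol:Tween 80:saline (5:10:85). Plasma, tumour and jejunum sampled 0–6 h after dosing. DON quantified by LC-MS/MS after dabsyl chloride derivatization, glutamate-d5 internal standard. Cmax, Tmax and AUC derived by noncompartmental analysis.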

[9] = Prodrug conversion in tumor of C57BL/6 mouse model with CES-/- bearing mouse EL4 cells assessed as Tmax of DON metabolite at 2.9 mg/kg, sc measured upto 6 hrs by LC-MS analysis; type: ADME, organism-based, Neoplasm; settings: in vivo; in short: as §2
[10] = Prodrug conversion in tumor of C57BL/6 mouse model with CES-/- bearing mouse EL4 cells assessed as AUC of DON metabolite at 2.9 mg/kg, sc measured upto 6 hrs by LC-MS analysis; type: ADME, organism-based, Neoplasm; design: time < 6 hrs, dose 2.9 mg/kg, route sc; settings: in vivo; in short: as §2
[11] = Prodrug conversion in tumor of C57BL/6 mouse model with CES-/- bearing mouse EL4 cells assessed as half life of DON metabolite at 2.9 mg/kg, sc measured upto 6 hrs by LC-MS analysis; type: ADME, organism-based, Neoplasm; settings: in vivo; in short: as §2
[12] = Prodrug conversion in plasma of C57BL/6 mouse model with CES-/- bearing mouse EL4 cells assessed as Cmax of DON metabolite at 2.9 mg/kg, sc measured upto 6 hrs by LC-MS analysis; type: ADME, organism-based; design: time < 6 hrs, dose 2.9 mg/kg, route sc; settings: in vivo; in short: as §2
[13] = Prodrug conversion in plasma of C57BL/6 mouse model with CES-/- bearing mouse EL4 cells assessed as Tmax of DON metabolite at 2.9 mg/kg, sc measured upto 6 hrs by LC-MS analysis; type: ADME, organism-based; settings: in vivo; in short: as §2
[14] = Prodrug conversion in plasma of C57BL/6 mouse model with CES-/- bearing mouse EL4 cells assessed as AUC of DON metabolite at 2.9 mg/kg, sc measured upto 6 hrs by LC-MS analysis; type: ADME, organism-based; design: time < 6 hrs, dose 2.9 mg/kg, route sc; settings: in vivo; in short: as §2
[15] = Prodrug conversion in plasma of C57BL/6 mouse model with CES-/- bearing mouse EL4 cells assessed as half life of DON metabolite at 2.9 mg/kg, sc measured upto 6 hrs by LC-MS analysis; type: ADME, organism-based; settings: in vivo; in short: as §2
[16] = Prodrug conversion in C57BL/6 mouse model with CES-/- bearing mouse EL4 cells assessed as ratio of DON metabolite AUC in tumor to plasma at 2.9 mg/kg, sc measured upto 6 hrs by LC-MS analysis; type: ADME, organism-based; settings: tumour; in short: as §2
[17] = Prodrug conversion in jejunum of C57BL/6 mouse model with CES-/- bearing mouse EL4 cells assessed as Cmax of DON metabolite at 2.9 mg/kg, sc measured upto 6 hrs by LC-MS analysis; type: ADME, organism-based; design: dose 2.9 mg/kg, time < 6 hrs, route sc; settings: in vivo; in short: as §2
[18] = Prodrug conversion in jejunum of C57BL/6 mouse model with CES-/- bearing mouse EL4 cells assessed as Tmax of DON metabolite at 2.9 mg/kg, sc measured upto 6 hrs by LC-MS analysis; type: ADME, organism-based; settings: in vivo; in short: as §2
[19] = Prodrug conversion in jejunum of C57BL/6 mouse model with CES-/- bearing mouse EL4 cells assessed as AUC of DON metabolite at 2.9 mg/kg, sc measured upto 6 hrs by LC-MS analysis; type: ADME, organism-based; design: dose 2.9 mg/kg, time < 6 hrs, route sc; settings: in vivo; in short: as §2
[20] = Prodrug conversion in jejunum of C57BL/6 mouse model with CES-/- bearing mouse EL4 cells assessed as half life of DON metabolite at 2.9 mg/kg, sc measured upto 6 hrs by LC-MS analysis; type: ADME, organism-based; settings: in vivo; in short: as §2
[21] = Prodrug conversion in C57BL/6 mouse model with CES-/- bearing mouse EL4 cells assessed as ratio of DON metabolite AUC in tumor to jejunum at 2.9 mg/kg, sc measured upto 6 hrs by LC-MS analysis; type: ADME, organism-based; settings: in vivo; in short: as §2
[22] = Prodrug conversion in tumor of C57BL/6 mouse model with CES-/- bearing mouse EL4 cells assessed as AUC (0 to t) of DON metabolite at 2.9 mg/kg, sc measured upto 6 hrs by LC-MS analysis; type: ADME, organism-based, Neoplasm; settings: in vivo; in short: as §2
[23] = Prodrug conversion in plasma of C57BL/6 mouse model with CES-/- bearing mouse EL4 cells assessed as AUC (0 to t) of DON metabolite at 2.9 mg/kg, sc measured upto 6 hrs by LC-MS analysis; type: ADME, organism-based; settings: in vivo; in short: as §2
[24] = Prodrug conversion in jejunum of C57BL/6 mouse model with CES-/- bearing mouse EL4 cells assessed as AUC (0 to t) of DON metabolite at 2.9 mg/kg, sc measured upto 6 hrs by LC-MS analysis; type: ADME, organism-based; settings: in vivo; in short: as §2
[25] = Prodrug conversion of C57BL/6 mouse model with CES-/- bearing mouse EL4 cells assessed as ratio of DON metabolite AUC (0 to t) in tumor to plasma at 2.9 mg/kg, sc measured upto 6 hrs by LC-MS analysis; type: ADME, organism-based; settings: tumour; in short: as §2
[26] = Prodrug conversion of C57BL/6 mouse model with CES-/- bearing mouse EL4 cells assessed as ratio of DON metabolite AUC (0 to t) in tumor to jejunum at 2.9 mg/kg, sc measured upto 6 hrs by LC-MS analysis; type: ADME, organism-based; settings: in vivo; in short: as §2
[27] = Drug concentration in jejunum of C57BL/6 mouse model with CES-/- bearing mouse EL4 cells at 2.9 mg/kg, sc measured upto 6 hrs by LC-MS analysis; type: ADME, organism-based; in short: as §2

concentration [1]: 4.16 µM
Structure (SMILES): CN(C)CC(=O)N[C@@H](Cc1ccc(C(F)(F)F)cc1)C(=O)N[C@@H](CCC(=O)C=[N+]=[N-])C(=O)OC(C)(C)C

Structure (SMILES): CN(C)CC(=O)N[C@@H](CCc1ccccc1)C(=O)N[C@@H](CCC(=O)C=[N+]=[N-])C(=O)OC(C)(C)C
concentration [1]: 4.52 µM

concentration [1]: 1.21 µM
Stability [2]: Stable
Stability [3]: Stable
Ratio [4]: 180
Stability [5]: Unstable
Drug metabolism [7]: 9.1 µM
Structure (SMILES): CC(=O)N[C@@H](Cc1c[nH]c2ccccc12)C(=O)N[C@@H](CCC(=O)C=[N+]=[N-])C(=O)OC(C)C [SIRPIGLENASTAT]
Activity [6]: Dose-Dependent Effect

concentration [1]: 5.49 µM
Cmax [8]: 5.49 µM
Tmax [9]: 30 min
AUC [10]: 14.4 µM·h
t1/2 [11]: 83.4 min
Cmax [12]: 1.86 µM
Tmax [13]: 30 min
AUC [14]: 3.97 µM·h
t1/2 [15]: 87 min
Ratio AUC [16]: 3.63
Cmax [17]: 1.54 µM
Tmax [18]: 60 min
AUC [19]: 3.67 µM·h
t1/2 [20]: 59.4 min
Ratio AUC [21]: 3.92
AUCt [22]: 13.7 nmol·h/g
AUCt [23]: 3.8 nmol·h/g
AUCt [24]: 3.13 nmol·h/g
Ratio AUC [25]: 3.6
Ratio AUC [26]: 4.4
concentration at 6 h [27]: < 0.01 µM
Stability [2]: Stable
Stability [3]: Stable
Ratio [4]: 140
Stability [5]: Unstable
Drug metabolism [7]: 46.7 µM
Structure (SMILES): CN(C)CC(=O)N[C@@H](Cc1ccccc1)C(=O)N[C@@H](CCC(=O)C=[N+]=[N-])C(=O)OC(C)(C)C
Activity [6]: Dose-Dependent Effect

Source: ChEMBL document CHEMBL5390282, “Discovery of tert-Butyl Ester Based 6-Diazo-5-oxo-l-norleucine Prodrugs for Enhanced Metabolic Stability and Tumor Delivery” (J Med Chem, 2023)
